Experiments:
[1] = biological target: T1, MAP kinase-activated protein kinase 5 (Homo sapiens) (UniProt Q8IW41); assay: Inhibition of PRAK assessed as residual activity at 10 uM by Cherenkov counting relative to control in presence of 20 uM ATP
T1 sequence (whole entry): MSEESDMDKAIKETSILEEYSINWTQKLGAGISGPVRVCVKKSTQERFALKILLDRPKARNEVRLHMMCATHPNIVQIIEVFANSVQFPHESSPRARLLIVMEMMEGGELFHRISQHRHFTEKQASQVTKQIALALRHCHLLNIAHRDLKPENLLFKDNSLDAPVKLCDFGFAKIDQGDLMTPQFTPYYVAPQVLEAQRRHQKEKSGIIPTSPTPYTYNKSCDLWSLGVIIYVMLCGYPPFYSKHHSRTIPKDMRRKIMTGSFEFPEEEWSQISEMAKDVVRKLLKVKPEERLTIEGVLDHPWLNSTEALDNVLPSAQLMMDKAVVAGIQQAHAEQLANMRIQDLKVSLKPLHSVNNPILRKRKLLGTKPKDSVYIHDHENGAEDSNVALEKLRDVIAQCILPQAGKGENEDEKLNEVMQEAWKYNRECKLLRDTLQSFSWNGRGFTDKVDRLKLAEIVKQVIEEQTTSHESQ
Method in brief: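 Single-concentration profiling at 10 μM in a 78-kinase panel. Kinase activity is expressed as a percentage of control assays run without compound.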

[2] = biological target: Ephrin type-A receptor 2 (Homo sapiens) (UniProt P29317); assay: Inhibition of EPHA2 assessed as residual activity at 10 uM by Cherenkov counting relative to control in presence of 50 uM ATP
Method in brief: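 Single-point profiling at 10 µM in a panel of 78 protein kinases. Kinase activity is expressed as a percentage relative to control assays without compound.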

[3] = biological target: T2, Inhibitor of nuclear factor kappa-B kinase subunit epsilon (Homo sapiens) (UniProt Q14164); assay: Inhibition of IKKepsilon assessed as residual activity at 0.1 uM by Cherenkov counting relative to control in presence of 50 uM ATP
T2 sequence (whole entry): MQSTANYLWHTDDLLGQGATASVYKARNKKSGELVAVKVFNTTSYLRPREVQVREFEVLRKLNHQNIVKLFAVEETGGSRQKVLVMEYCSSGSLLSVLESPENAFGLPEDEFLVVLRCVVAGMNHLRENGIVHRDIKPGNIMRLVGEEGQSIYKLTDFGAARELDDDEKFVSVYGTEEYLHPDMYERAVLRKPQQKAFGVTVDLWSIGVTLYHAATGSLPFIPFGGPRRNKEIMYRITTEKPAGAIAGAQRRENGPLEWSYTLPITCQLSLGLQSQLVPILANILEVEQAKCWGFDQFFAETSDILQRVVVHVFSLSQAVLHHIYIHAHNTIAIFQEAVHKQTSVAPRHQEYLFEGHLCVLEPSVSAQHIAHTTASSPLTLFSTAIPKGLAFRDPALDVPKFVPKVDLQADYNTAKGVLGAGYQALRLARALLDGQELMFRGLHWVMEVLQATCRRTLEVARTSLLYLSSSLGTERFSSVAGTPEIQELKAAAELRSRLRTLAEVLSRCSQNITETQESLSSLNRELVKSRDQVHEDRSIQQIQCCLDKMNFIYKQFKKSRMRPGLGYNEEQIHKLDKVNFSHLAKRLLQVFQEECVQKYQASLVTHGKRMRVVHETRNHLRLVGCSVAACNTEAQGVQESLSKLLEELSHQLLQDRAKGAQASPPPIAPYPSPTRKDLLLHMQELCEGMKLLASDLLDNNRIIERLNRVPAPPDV
Method in brief: (§1)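 Single-concentration screen at 0.1 µM across a panel of 76 protein kinases. Each kinase was run at an ATP concentration approximating its ATP Km. Results are % mean residual activity versus control assays without compound (n = 3 ± SD).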

[4] = biological target: Calcium/calmodulin-dependent protein kinase type 1 (Homo sapiens) (UniProt Q14012); assay: Inhibition of CAMK1 assessed as residual activity at 0.1 uM by Cherenkov counting relative to control in presence of 50 uM ATP; method in brief: as §1
[5] = biological target: Tyrosine-protein kinase Lck (Homo sapiens) (UniProt P06239); assay: Inhibition of Lck assessed as residual activity at 0.1 uM by Cherenkov counting relative to control in presence of 50 uM ATP
Method in brief: (§2)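 Single-concentration selectivity screen at 0.1 μM against a panel of 76 protein kinases. Each kinase was run at an ATP level approximating its Km for ATP. Output is mean residual activity as % of the control assay without compound, n = 3 ± SD.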

[6] = biological target: T3, Serine/threonine-protein kinase BRSK2 (Homo sapiens) (UniProt Q8IWQ3); assay: Inhibition of BRSK2 assessed as residual activity at 0.1 uM by Cherenkov counting relative to control in presence of 50 uM ATP; method in brief: as §1
T3 sequence (whole entry): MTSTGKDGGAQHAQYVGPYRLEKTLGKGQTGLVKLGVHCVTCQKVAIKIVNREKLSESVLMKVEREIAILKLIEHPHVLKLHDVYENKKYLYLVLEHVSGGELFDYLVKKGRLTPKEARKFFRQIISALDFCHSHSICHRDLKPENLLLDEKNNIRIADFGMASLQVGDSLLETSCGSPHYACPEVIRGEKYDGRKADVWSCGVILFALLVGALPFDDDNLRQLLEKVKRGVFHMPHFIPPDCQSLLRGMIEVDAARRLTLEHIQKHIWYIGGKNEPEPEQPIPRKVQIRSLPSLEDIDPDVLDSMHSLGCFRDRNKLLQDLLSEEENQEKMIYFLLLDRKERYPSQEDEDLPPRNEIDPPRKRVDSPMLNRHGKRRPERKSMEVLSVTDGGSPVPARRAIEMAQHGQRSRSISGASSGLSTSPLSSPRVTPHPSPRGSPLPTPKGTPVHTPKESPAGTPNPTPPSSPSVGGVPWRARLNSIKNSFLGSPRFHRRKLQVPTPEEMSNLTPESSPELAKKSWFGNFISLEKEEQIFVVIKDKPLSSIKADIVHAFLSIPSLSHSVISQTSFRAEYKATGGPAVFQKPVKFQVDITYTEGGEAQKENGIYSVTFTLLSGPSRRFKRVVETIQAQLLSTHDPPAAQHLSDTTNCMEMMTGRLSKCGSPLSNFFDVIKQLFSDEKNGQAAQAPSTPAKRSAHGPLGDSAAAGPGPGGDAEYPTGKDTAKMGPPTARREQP

[7] = biological target: Mitogen-activated protein kinase 14 (Homo sapiens, UniProt Q16539); assay: Inhibition of p38alpha by Cherenkov counting
[8] = biological target: Serine/threonine-protein kinase PAK 4 (Homo sapiens) (UniProt O96013); assay: Inhibition of PAK4 assessed as residual activity at 0.1 uM by Cherenkov counting relative to control in presence of 5 uM ATP; method in brief: as §2
[9] = biological target: Serine/threonine-protein kinase PAK 5 (Homo sapiens) (UniProt Q9P286); assay: Inhibition of PAK5 assessed as residual activity at 0.1 uM by Cherenkov counting relative to control in presence of 20 uM ATP; method in brief: as §2
[10] = Inhibition of AMPK assessed as residual activity at 0.1 uM by Cherenkov counting relative to control in presence of 50 uM ATP; method in brief: as §1

Chain of Tyrosine-protein kinase Lck (Homo sapiens) (P06239 2-509 limits assumed): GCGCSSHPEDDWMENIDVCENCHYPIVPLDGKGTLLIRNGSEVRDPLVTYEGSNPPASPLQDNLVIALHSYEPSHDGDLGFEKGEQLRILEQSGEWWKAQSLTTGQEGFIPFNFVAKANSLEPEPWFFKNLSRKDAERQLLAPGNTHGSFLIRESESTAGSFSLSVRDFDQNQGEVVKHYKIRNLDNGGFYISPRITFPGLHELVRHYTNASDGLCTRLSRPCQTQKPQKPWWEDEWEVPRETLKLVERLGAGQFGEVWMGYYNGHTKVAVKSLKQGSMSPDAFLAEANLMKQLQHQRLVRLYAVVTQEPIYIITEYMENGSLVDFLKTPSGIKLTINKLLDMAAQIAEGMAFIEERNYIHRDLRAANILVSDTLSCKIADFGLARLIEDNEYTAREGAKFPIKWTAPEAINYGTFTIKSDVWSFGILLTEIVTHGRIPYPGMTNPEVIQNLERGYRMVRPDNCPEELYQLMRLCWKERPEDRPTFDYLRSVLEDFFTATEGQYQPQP
Chain of Ephrin type-A receptor 2 (Homo sapiens) (P29317 whole entry): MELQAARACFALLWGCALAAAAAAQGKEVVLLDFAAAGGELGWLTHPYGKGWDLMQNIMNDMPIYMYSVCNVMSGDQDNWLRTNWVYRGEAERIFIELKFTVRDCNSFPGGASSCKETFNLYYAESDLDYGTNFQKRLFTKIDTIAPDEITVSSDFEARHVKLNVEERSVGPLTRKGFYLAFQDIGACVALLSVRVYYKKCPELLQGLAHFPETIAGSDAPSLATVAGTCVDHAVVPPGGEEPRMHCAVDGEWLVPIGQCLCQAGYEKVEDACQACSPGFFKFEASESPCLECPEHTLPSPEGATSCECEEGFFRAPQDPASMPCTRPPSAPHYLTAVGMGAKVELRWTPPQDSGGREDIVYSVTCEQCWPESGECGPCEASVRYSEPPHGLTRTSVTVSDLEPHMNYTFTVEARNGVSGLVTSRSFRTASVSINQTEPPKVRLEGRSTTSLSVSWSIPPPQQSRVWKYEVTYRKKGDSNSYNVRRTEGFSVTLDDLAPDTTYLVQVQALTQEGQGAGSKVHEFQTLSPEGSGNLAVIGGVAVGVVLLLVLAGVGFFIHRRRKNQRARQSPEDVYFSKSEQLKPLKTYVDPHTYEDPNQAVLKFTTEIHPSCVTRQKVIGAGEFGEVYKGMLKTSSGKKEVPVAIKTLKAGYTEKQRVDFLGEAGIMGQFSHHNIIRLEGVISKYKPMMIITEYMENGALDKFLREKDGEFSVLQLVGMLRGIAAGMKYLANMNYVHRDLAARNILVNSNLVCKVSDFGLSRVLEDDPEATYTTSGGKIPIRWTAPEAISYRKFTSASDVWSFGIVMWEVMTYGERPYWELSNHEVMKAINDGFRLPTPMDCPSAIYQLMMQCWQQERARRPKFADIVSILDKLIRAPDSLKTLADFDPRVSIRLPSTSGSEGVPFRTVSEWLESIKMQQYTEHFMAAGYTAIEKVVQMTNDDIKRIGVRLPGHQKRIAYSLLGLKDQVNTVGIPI
Chain of Mitogen-activated protein kinase 14 (Q16539 whole entry): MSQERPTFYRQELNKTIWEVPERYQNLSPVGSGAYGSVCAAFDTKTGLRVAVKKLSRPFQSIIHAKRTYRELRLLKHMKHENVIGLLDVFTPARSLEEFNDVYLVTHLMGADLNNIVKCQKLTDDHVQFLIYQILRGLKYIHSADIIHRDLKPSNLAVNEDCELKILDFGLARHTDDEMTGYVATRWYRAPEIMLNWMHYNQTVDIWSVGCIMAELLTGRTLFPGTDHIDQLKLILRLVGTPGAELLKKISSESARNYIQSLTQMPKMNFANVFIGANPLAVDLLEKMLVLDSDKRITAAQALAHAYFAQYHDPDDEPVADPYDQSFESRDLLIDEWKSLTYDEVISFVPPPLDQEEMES
Chain of Calcium/calmodulin-dependent protein kinase type 1 (Homo sapiens) (Q14012 whole entry, looked up): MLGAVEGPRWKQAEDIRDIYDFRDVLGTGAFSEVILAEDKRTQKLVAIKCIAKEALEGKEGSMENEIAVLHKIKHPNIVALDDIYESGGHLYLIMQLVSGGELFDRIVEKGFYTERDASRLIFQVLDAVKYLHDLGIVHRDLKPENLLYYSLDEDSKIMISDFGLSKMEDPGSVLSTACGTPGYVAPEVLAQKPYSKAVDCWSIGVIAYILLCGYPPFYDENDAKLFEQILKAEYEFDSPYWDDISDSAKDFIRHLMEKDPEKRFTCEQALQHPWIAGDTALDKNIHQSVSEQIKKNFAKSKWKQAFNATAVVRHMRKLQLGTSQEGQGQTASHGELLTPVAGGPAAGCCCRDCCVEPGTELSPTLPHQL
Chain of Serine/threonine-protein kinase PAK 4 (Homo sapiens) (O96013 whole entry, looked up): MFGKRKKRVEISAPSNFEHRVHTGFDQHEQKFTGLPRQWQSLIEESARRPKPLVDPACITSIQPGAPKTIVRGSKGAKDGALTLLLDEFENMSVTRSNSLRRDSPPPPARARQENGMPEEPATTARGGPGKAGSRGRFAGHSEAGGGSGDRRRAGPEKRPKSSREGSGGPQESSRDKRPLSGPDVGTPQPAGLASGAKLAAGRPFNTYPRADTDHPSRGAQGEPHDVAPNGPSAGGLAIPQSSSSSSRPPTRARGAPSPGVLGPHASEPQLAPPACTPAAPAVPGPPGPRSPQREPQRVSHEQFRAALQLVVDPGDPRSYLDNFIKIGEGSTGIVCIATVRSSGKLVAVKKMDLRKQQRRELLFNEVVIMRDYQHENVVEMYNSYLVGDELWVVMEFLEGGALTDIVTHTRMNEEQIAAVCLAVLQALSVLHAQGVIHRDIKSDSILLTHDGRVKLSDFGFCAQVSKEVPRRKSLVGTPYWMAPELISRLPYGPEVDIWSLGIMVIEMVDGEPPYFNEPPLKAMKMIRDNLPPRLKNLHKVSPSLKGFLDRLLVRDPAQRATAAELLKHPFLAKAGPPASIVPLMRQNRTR
Chain of Serine/threonine-protein kinase PAK 5 (Homo sapiens) (Q9P286 whole entry, looked up): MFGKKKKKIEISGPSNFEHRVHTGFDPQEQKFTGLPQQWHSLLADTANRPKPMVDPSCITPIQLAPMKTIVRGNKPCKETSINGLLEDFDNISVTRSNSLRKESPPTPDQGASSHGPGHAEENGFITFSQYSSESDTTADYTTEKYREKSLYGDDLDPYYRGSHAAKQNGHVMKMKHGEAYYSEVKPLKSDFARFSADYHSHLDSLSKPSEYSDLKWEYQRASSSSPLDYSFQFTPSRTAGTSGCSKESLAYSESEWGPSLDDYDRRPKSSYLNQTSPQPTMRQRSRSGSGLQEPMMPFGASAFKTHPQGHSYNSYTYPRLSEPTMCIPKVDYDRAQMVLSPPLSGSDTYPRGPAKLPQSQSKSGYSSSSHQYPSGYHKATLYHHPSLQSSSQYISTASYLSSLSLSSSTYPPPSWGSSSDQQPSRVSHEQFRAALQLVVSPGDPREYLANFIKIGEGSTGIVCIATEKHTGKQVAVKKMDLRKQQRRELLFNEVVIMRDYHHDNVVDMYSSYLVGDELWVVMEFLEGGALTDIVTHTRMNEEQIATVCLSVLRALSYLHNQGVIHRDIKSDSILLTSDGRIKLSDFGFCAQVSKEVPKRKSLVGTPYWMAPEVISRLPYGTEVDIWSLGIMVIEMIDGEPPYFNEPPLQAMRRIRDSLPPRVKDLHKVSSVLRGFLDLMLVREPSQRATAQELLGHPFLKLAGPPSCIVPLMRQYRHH

| Activity [1] | Activity [2] | Activity [3] | Activity [4] | Activity [5] | Activity [6] | IC50 [7] | Activity [8] | Activity [9] | Activity [10] | Structure (SMILES) |
| --- | --- | --- | --- | --- | --- | --- | --- | --- | --- | --- |
| 98% | 81% |  |  |  |  |  |  |  |  | CC(C)c1noc(-c2ccc(F)cc2)c1-c1ccncc1 |
| 88% | 79% |  |  |  |  |  |  |  |  | CC(C)c1onc(-c2ccc(F)cc2)c1-c1ccncc1 |
|  |  | 90% | 98% | 74% | 97% | 0.041 µM | 98% | 105% | 99% | COc1ccc(/C=C/C(=O)Nc2cc(-c3[nH]c([S+](C)[O-])nc3-c3ccc(F)cc3)ccn2)c(OC)c1 (stereo not given) |
|  |  | 97% | 92% | 50% | 86% | 0.019 µM | 81% | 94% | 92% | COc1ccc(/C=C/C(=O)Nc2cc(-c3[nH]c(SC)nc3-c3ccc(F)cc3)ccn2)c(OC)c1 |

From ChEMBL document CHEMBL1155278, “3,4-Diaryl-isoxazoles and -imidazoles as potent dual inhibitors of p38alpha mitogen activated protein kinase and casein kinase 1delta” (J Med Chem, 2009)
